Reference: ChEMBL document CHEMBL4346665, “Synthesis and evaluation of tetrahydroquinolin-2(1H)-one derivatives as novel anti-pancreatic cancer agents via targeting autophagy” (Eur J Med Chem, 2019)
pIC50: −log10 of the molar value. Activity calls are given as the source filed them. No cut-off for these calls is given here.

Columns and labels:
[1] = test system: PANC-1; experiment: Induction of apoptosis in human PANC1 cells in nutrient-deprived medium assessed as necrotic cells at 10 uM incubated for 24 hrs by Annexin V-FITC/PI double staining based flow cytometric analysis (reference value: 0 to 2.8%); assay type: functional
How it was run: (§1)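 PANC-1 cells under NDC exposed 24 h at 5.0, 10.0 or 20.0 µM. Annexin V-FITC/PI double staining, flow cytometric quantification of live, early apoptotic, late apoptotic and necrotic fractions. Arctigenin as positive control.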

[2] = test system: PANC-1; experiment: Antitumor activity against human PANC1 cells xenografted in nude mouse assessed as reduction in tumor size at 5 to 20 mg/kg, ip administered daily for 4 weeks post tumor inoculation by Gd-DTPA based T1 weighted MRI analysis; assay type: functional, organism-based
How it was run: (§2)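 PANC-1 xenografts in nude mice. Dosing daily at 5, 10 or 20 mg/kg/day for 30 days, or 30 mg/kg every three days for the gemcitabine reference. Tumor volume from diameters and tumor weight at end of study. Body weight monitored, kidney and liver examined. T1-weighted MRI on day 30 with Gd-DTPA contrast via tail vein. Mean ± S.D., n = 5, vs control group.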

[3] = test system: PANC-1; experiment: Inhibition of autophagy in human PANC1 cells in nutrient-deprived medium assessed as reduction in LC3-2 expression level at 10 uM incubated for 1 to 6 hrs by Western blot analysis
[4] = test system: PANC-1; experiment: Induction of apoptosis in human PANC1 cells in nutrient-deprived medium assessed as late apoptotic cells at 20 uM incubated for 24 hrs by Annexin V-FITC/PI double staining based flow cytometric analysis (reference value: 0 to 0.9%); assay type: functional; how it was run: as §1
[5] = Toxicity in human PANC1 cells xenografted in nude mouse assessed as change in body weight at 5 to 20 mg/kg, ip administered daily for 4 weeks post tumor inoculation; assay type: organism-based; conditions: in vivo, 672 h
How it was run: (§3)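 PANC-1 xenografts in nude mice, 5 per group. Daily injections of 5, 10 or 20 mg/kg for 30 days. Gemcitabine reference arm dosed at 30 mg/kg every three days, compared with untreated controls. Body weight tracked through dosing and deaths recorded. Tumour diameters measured over time and tumours weighed at endpoint. Kidneys and liver examined for lesions.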

[6] = test system: PANC-1; experiment: Induction of autophagy in human PANC1 cells in nutrient-deprived medium assessed as reduction in mean intensity of LC3 at 10 uM incubated for 24 hrs by DAPI staining based confocal microscopic analysis; assay type: functional, cell-based
How it was run: (§4)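 LC3-transfected PANC-1 cells under NNC, NDC, or NDC plus 10 µM compound. Cells co-labeled for LC3B and DAPI and imaged by confocal microscopy. LC3 puncta number, percentage area and mean intensity quantified.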

[7] = test system: PANC-1; experiment: Growth inhibition of human PANC1 cells in nutrient-deprived medium incubated for 24 hrs by MTT assay; assay type: functional, cell-based; conditions: PANC-1, 24 h
[8] = test system: PANC-1; experiment: Growth inhibition of human PANC1 cells in nutrient-deprived medium at 10 uM incubated for 24 hrs by MTT assay (reference value: 0.0 +/- 1.9%); assay type: functional; conditions: PANC-1, 24 h
[9] = Toxicity in human PANC1 cells xenografted in nude mouse assessed as mortality at 5 to 20 mg/kg, ip administered daily for 4 weeks post tumor inoculation; assay type: organism-based; conditions: in vivo, 672 h; how it was run: as §3
[10] = test system: PANC-1; experiment: Induction of apoptosis in human PANC1 cells in nutrient-deprived medium assessed as early apoptotic cells at 5 uM incubated for 24 hrs by Annexin V-FITC/PI double staining based flow cytometric analysis (reference value: 0.22 to 14.25%); assay type: functional; how it was run: as §1
[11] = test system: PANC-1; experiment: Inhibition of colony formation in human PANC1 cells in nutrient-deprived medium treated for 24 hrs followed by compound washout and subsequent incubation for 14 days by crystal violet staining based assay; assay type: functional, cell-based
How it was run: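 Clonogenic assay of PANC-1 under NDC across several concentrations. Surviving colonies counted, mean ± S.D., n = 3.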

[12] = test system: PANC-1; experiment: Antitumor activity against human PANC1 cells xenografted in nude mouse assessed as reduction in tumor size at 20 mg/kg, ip administered daily for 4 weeks post tumor inoculation and observed on day 9; assay type: functional; how it was run: as §2
[13] = test system: PANC-1; experiment: Induction of apoptosis in human PANC1 cells in nutrient-deprived medium incubated for 24 hrs by Annexin V-FITC/PI double staining based flow cytometric analysis; assay type: functional, cell-based; how it was run: as §1
[14] = Cytotoxicity against mouse NCTC-1469 cells up to 20 uM incubated for 24 hrs by MTT assay; assay type: cell-based
[15] = test system: PANC-1; experiment: Induction of apoptosis in human PANC1 cells in nutrient-deprived medium assessed as live cells at 10 uM incubated for 24 hrs by Annexin V-FITC/PI double staining based flow cytometric analysis (reference value: 85.75 to 96.8%); assay type: functional; how it was run: as §1
[16] = test system: PANC-1; experiment: Induction of apoptosis in human PANC1 cells in nutrient-deprived medium assessed as live cells at 20 uM incubated for 24 hrs by Annexin V-FITC/PI double staining based flow cytometric analysis (reference value: 85.75 to 96.8%); assay type: functional; how it was run: as §1
[17] = test system: PANC-1; experiment: Antitumor activity against human PANC1 cells xenografted in nude mouse assessed as reduction in tumor weight at 20 mg/kg, ip administered daily for 4 weeks post tumor inoculation; assay type: functional, organism-based; how it was run: as §2
[18] = test system: PANC-1; experiment: Induction of apoptosis in human PANC1 cells in nutrient-deprived medium assessed as late apoptotic cells at 10 uM incubated for 24 hrs by Annexin V-FITC/PI double staining based flow cytometric analysis (reference value: 0 to 0.9%); assay type: functional; how it was run: as §1
[19] = test system: PANC-1; experiment: Induction of apoptosis in human PANC1 cells in nutrient-deprived medium assessed as early apoptotic cells at 20 uM incubated for 24 hrs by Annexin V-FITC/PI double staining based flow cytometric analysis (reference value: 0.22 to 14.25%); assay type: functional; how it was run: as §1
[20] = test system: PANC-1; experiment: Induction of autophagy in human PANC1 cells in nutrient-deprived medium assessed as reduction in percentage area of LC3 at 10 uM incubated for 24 hrs by DAPI staining based confocal microscopic analysis; assay type: functional, cell-based; how it was run: as §4
[21] = test system: PANC-1; experiment: Growth inhibition of human PANC1 cells in nutrient-rich medium at 10 uM incubated for 24 hrs by MTT assay (reference value: 0.0 +/- 3.8%); assay type: functional; conditions: PANC-1, 24 h
[22] = test system: PANC-1; experiment: Antitumor activity against human PANC1 cells xenografted in nude mouse assessed as reduction in tumor size at 20 mg/kg, ip administered daily for 4 weeks post tumor inoculation and observed on day 6; assay type: functional, organism-based; how it was run: as §2
[23] = test system: PANC-1; experiment: Inhibition of autophagy in human PANC1 cells in nutrient-deprived medium assessed as accumulation of SQSTM1 protein at 10 uM incubated for 1 to 6 hrs by Western blot analysis
[24] = test system: PANC-1; experiment: Induction of apoptosis in human PANC1 cells in nutrient-deprived medium assessed as necrotic cells at 5 uM incubated for 24 hrs by Annexin V-FITC/PI double staining based flow cytometric analysis (reference value: 0 to 2.8%); assay type: functional; how it was run: as §1
[25] = test system: PANC-1; experiment: Induction of apoptosis in human PANC1 cells in nutrient-deprived medium assessed as live cells at 5 uM incubated for 24 hrs by Annexin V-FITC/PI double staining based flow cytometric analysis (reference value: 85.75 to 96.8%); assay type: functional; how it was run: as §1
[26] = test system: PANC-1; experiment: Induction of apoptosis in human PANC1 cells in nutrient-deprived medium assessed as late apoptotic cells at 5 uM incubated for 24 hrs by Annexin V-FITC/PI double staining based flow cytometric analysis (reference value: 0 to 0.9%); assay type: functional; how it was run: as §1
[27] = Toxicity in human PANC1 cells xenografted in nude mouse assessed as pathological changes in kidney at 20 mg/kg, ip administered daily for 4 weeks post tumor inoculation by hematoxylin and eosin staining based assay; assay type: organism-based; conditions: in vivo, 672 h; how it was run: as §2
[28] = test system: PANC-1; experiment: Antitumor activity against human PANC1 cells xenografted in ip dosed nude mouse assessed as reduction in tumor size administered daily for 4 weeks post tumor inoculation and observed on day 21 to 30; assay type: functional, organism-based; how it was run: as §2
[29] = test system: PANC-1; experiment: Induction of apoptosis in human PANC1 cells in nutrient-deprived medium assessed as necrotic cells at 20 uM incubated for 24 hrs by Annexin V-FITC/PI double staining based flow cytometric analysis (reference value: 0 to 2.8%); assay type: functional; how it was run: as §1
[30] = test system: PANC-1; experiment: Induction of apoptosis in human PANC1 cells in nutrient-deprived medium assessed as early apoptotic cells at 10 uM incubated for 24 hrs by Annexin V-FITC/PI double staining based flow cytometric analysis (reference value: 0.22 to 14.25%); assay type: functional; how it was run: as §1
[31] = Toxicity in human PANC1 cells xenografted in nude mouse assessed as pathological changes in liver at 20 mg/kg, ip administered daily for 4 weeks post tumor inoculation by hematoxylin and eosin staining based assay; assay type: organism-based; conditions: in vivo, 672 h; how it was run: as §2
[32] = Toxicity in human PANC1 cells xenografted in nude mouse assessed as pathological changes in liver at 30 mg/kg, ip administered every 3 days for 4 weeks post tumor inoculation by hematoxylin and eosin staining based assay; assay type: organism-based; conditions: in vivo; how it was run: as §2
[33] = test system: PANC-1; experiment: Antitumor activity against human PANC1 cells xenografted in nude mouse assessed as reduction in tumor weight at 30 mg/kg, ip administered every 3 days for 4 weeks post tumor inoculation; assay type: functional, organism-based; how it was run: as §2
[34] = Toxicity in human PANC1 cells xenografted in nude mouse assessed as pathological changes in kidney at 30 mg/kg, ip administered every 3 days for 4 weeks post tumor inoculation by hematoxylin and eosin staining based assay; assay type: organism-based; conditions: in vivo; how it was run: as §2
[35] = test system: PANC-1; experiment: Antitumor activity against human PANC1 cells xenografted in nude mouse assessed as reduction in tumor size at 30 mg/kg, ip administered every 3 days for 4 weeks post tumor inoculation; assay type: functional, organism-based; how it was run: as §2
[36] = Toxicity in human PANC1 cells xenografted in nude mouse assessed as change in body weight at 30 mg/kg, ip administered every 3 days for 4 weeks post tumor inoculation; assay type: organism-based; conditions: in vivo; how it was run: as §2

| SMILES | Activity [1] [%] | Activity [4] [%] | pIC50 [7] | inhibition at 10 µM [8] [%] | Activity [10] [%] | Activity [15] [%] | Activity [16] [%] | Activity [18] [%] | Activity [19] [%] | inhibition at 10 µM [21] [%] | Activity [24] [%] | Activity [25] [%] | Activity [26] [%] | Activity [29] [%] | Activity [30] [%] | further results |
| --- | --- | --- | --- | --- | --- | --- | --- | --- | --- | --- | --- | --- | --- | --- | --- | --- |
| CC(C)=CCC/C(C)=C/CC1Cc2c(OCCCNC(=O)c3cccs3)cc(=O)n(CCCO)c2CC1(C)C (stereo unspecified) | 0.14 | 91.74 | 5.31 | 72.8 | 35.35 | 20.25 | 1.56 | 38.03 | 2.34 | 11.5 | 0.09 | 38.56 | 26 | 4.36 | 41.58 | Activity [2]: Active; Activity [3]: Active; Activity [5]: Non-Toxic; Activity [6]: Active; Activity [9]: Non-Toxic; inhibition [11]: Dose-dependent effect; Activity [12]: 71.25 mm3; Activity [13]: Dose-dependent effect; Activity [14]: Non-Toxic; Activity [17]: Active; Activity [20]: Active; Activity [22]: inactive; Activity [23]: Active; Activity [27]: Non-Toxic; Activity [28]: Dose-dependent effect; Activity [31]: Non-Toxic |
| Nc1ccn([C@@H]2O[C@H](CO)[C@@H](O)C2(F)F)c(=O)n1 [GEMCITABINE] |  |  |  |  |  |  |  |  |  |  |  |  |  |  |  | Activity [32]: Non-Toxic; Activity [33]: Active; Activity [34]: Non-Toxic; Activity [35]: Active; Activity [36]: Non-Toxic |
| COc1cc(C[C@H]2C(=O)OC[C@@H]2Cc2ccc(OC)c(OC)c2)ccc1O [ARCTIGENIN] | 5.64 | 90.44 | 5.66 | 79.1 | 1.43 | 4.13 | 2.23 | 89.2 | 1.06 | 66.8 | 6.84 | 8.66 | 83.08 | 6.29 | 1.03 |  |
